According to ChEMBL document CHEMBL1649405, “Structure-activity relationships study of 6-chloro-4-(2-chlorophenyl)-3-(2-hydroxyethyl) quinolin-2(1H)-one derivatives as novel non-nucleoside anti-hepatitis B virus agents” (Eur J Med Chem, 2011):

How the values were obtained:
Hepatitis B virus [1] = experiment: Antiviral activity against Hepatitis B virus infected in human HepG2(2.2.15) cells assessed as inhibition of viral surface antigen secretion after 6 days by ELISA; assay type: functional, organism-based; details: HepG2 2.2.15, 144 h
Summary of the method: (§1)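 HepG 2.2.15 cells in DMEM with 10% FBS, 37 °C, 5% CO2. Treated for 6 days with refeeding every other day. Culture medium centrifuged at 6000 g to clear debris. HBeAg or HBsAg measured by quantitative ELISA on a microplate reader. IC50 = concentration giving 50% inhibition of secretion. Mean of two independent experiments.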

Hepatitis B virus [2] = experiment: Antiviral activity against Hepatitis B virus infected in human HepG2(2.2.15) cells assessed as inhibition of viral e antigen secretion after 6 days by ELISA; assay type: functional, organism-based; details: HepG2 2.2.15, 144 h; summary of the method: as §1
[3] = Cytotoxicity against human HepG2(2.2.15) cells; assay type: cell-based
Summary of the method: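 HepG 2.2.15 cells in DMEM with 10% FBS, 37 °C, 5% CO2. CC50 = concentration killing 50% of cells. Mean of two independent experiments.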

[4] = Selectivity index, ratio of CC50 for human HepG2(2.2.15) cells to IC50 for Hepatitis B virus infected in human HepG2(2.2.15) cells assessed as inhibition of viral surface antigen secretion; assay type: functional
Summary of the method: (§2)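 Ratio of CC50 in HepG 2.2.15 cells to the IC50 for HBeAg or HBsAg secretion. Both values come from ELISA and cytotoxicity runs on the same cell line. Each input is the mean of two independent experiments.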

[5] = Selectivity index, ratio of CC50 for human HepG2(2.2.15) cells to IC50 for Hepatitis B virus infected in human HepG2(2.2.15) cells assessed as inhibition of viral e antigen secretion; assay type: functional; summary of the method: as §2
Hepatitis B virus [6] = experiment: Antiviral activity against Hepatitis B virus infected in human HepG2(2.2.15) cells assessed as inhibition of viral DNA replication after 6 days by PCR analysis; assay type: functional, organism-based; details: hepg2 2.2.15
Summary of the method: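 HepG 2.2.15 cells in DMEM with 10% FBS, 5 mM L-glutamine, penicillin/streptomycin, 37 °C, 5% CO2; seeded 5 × 10^5 per well, medium changed every 2 days. Compound added after 6 days, refed every other day for 6 more days. HBV DNA by real-time PCR against a cloned HBV plasmid standard series. IC50 = 50% inhibition. Mean of two independent experiments.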

Row | Structure (SMILES) | IC50 (Hepatitis B virus [1]) [µM] | IC50 (Hepatitis B virus [2]) [µM] | CC50 [3] [µM] | Selectivity Index [4] | Selectivity Index [5] | IC50 (Hepatitis B virus [6])
1 | CCCCC(=O)OCCc1c(-c2ccccc2Cl)c2cc(Cl)ccc2[nH]c1=O | 82 | > 200 | 200 | 2.4 | <1 | –
2 | COc1ccccc1/C=C/C(=O)OCCc1c(-c2ccccc2Cl)c2cc(Cl)ccc2[nH]c1=O | 61 | 24 | 770 | 13 | 32 | Not Active
3 | C=CCn1c(=O)c(CCO)c(-c2ccccc2Cl)c2cc(Cl)ccc21 | 10 | 12 | 23 | 2.3 | 1.9 | –
4 | CCOCC(=O)OCCc1c(-c2ccccc2Cl)c2cc(Cl)ccc2[nH]c1=O | 95 | > 130 | 130 | 1.4 | <1 | –
5 | O=c1[nH]c2ccc(Cl)cc2c(-c2ccccc2Cl)c1CCO | 86 | 360 | 380 | 4.4 | 1 | –
6 | O=C(OCCc1c(-c2ccccc2Cl)c2cc(Cl)ccc2[nH]c1=O)C1CCCCC1 | 27 | 34 | 38 | 1.4 | 1.1 | –
7 | O=C(OCCc1c(-c2ccccc2Cl)c2cc(Cl)ccc2[nH]c1=O)c1cccnc1 | 55 | 55 | 170 | 3 | 3 | –
8 | O=C(CN1C(=O)c2ccccc2C1=O)OCCc1c(-c2ccccc2Cl)c2cc(Cl)ccc2[nH]c1=O | 170 | > 960 | 960 | 5.7 | <1 | –
9 | O=C(O)Cc1c(-c2ccccc2Cl)c2cc(Cl)ccc2[nH]c1=O | 350 | > 950 | 950 | 2.8 | <1 | –
10 | O=CCc1c(-c2ccccc2Cl)c2cc(Cl)ccc2[nH]c1=O | 76 | > 120 | 120 | 1.6 | <1 | –
11 | CCCC(=O)OCCc1c(-c2ccccc2Cl)c2cc(Cl)ccc2[nH]c1=O | 35 | > 52 | 52 | 1.5 | <1 | –
12 | O=c1c(CCO)c(-c2ccccc2Cl)c2cc(Cl)ccc2n1Cc1ccccc1 | 12 | 12 | 26 | 2.2 | 2.2 | –
13 | O=C(OCCc1c(-c2ccccc2Cl)c2cc(Cl)ccc2[nH]c1=O)c1ccccc1 | 32 | > 43 | 43 | 1.42 | <1 | –
14 | C/C=C/C(=O)OCCc1c(-c2ccccc2Cl)c2cc(Cl)ccc2[nH]c1=O | 25 | 22 | 30 | 1.2 | 1.3 | –
15 | CC(=O)OCC(=O)OCCc1c(-c2ccccc2Cl)c2cc(Cl)ccc2[nH]c1=O | 57 | 71 | 100 | 1.8 | 1.4 | –
